Test results from ChEMBL document CHEMBL4513216, “Probing the Open Global Health Chemical Diversity Library for Multistage-Active Starting Points for Next-Generation Antimalarials” (ACS Infect Dis, 2020).

Assay: Toxicity liver stage against HepG2, at 10uM
Assay type: cell-based
Set-up: test concentration 10 uM, cell line HepG2-A16-CD81EGFP
Conditions: human, HepG2-A16-CD81EGFP cells; read-out: INHIBITION
How it was run: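 Uninfected HepG2-A16-CD81EGFP cells, 3 × 10^3 per well, 1536-well, plated on prespotted compound at 10 μM final, parasite-free screening media added to match infected plates; puromycin 10 μM positive, DMSO 0.5% negative; run in parallel with 48 h PbLuc assay at 37 °C, 5% CO2; viability by CellTiter-Glo luminescence, normalized to controls.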
`Cn1ccc(C(=O)NCCOc2ccc(C(C)(C)C)cc2)cc1=O` showed a cytotoxicity at 10 µM of 9.71%.
`c1ccc2c(c1)nc1n2[C@@H](CNCc2nccs2)COC1` gave a cytotoxicity at 10 µM of -1.4%.
`CCOC(=O)[C@H]1[C@@H](O)C(=O)N(C)C12CCN(C(=O)OCC)CC2` showed a cytotoxicity at 10 µM of -7.83%.
Compound `NC(=O)c1c(SCCN2CCOCC2)sc2c(O)cc(=O)[nH]c12` has a cytotoxicity at 10 µM of 1.17%.
Work on `CCn1cc2c(n1)CN(S(=O)(=O)Cc1ccccc1)CC2COC` (stereo not drawn) yielded a cytotoxicity at 10 µM of 10.6%.
With `COc1cc(N2CCCn3cnc(COCCO)c3C2)ncn1` the cytotoxicity at 10 µM was -3.61%.
Compound `O=C(C1CCOCC1)N1CC[C@@H]2[C@H]1CCC(=O)N2c1ccccc1` has a cytotoxicity at 10 µM of 5.5%.
Compound `CCOCC1CN(Cc2ccoc2)Cc2cn(CC3CC3)nc21` (stereo not drawn) has a cytotoxicity at 10 µM of 12.1%.
In the case of `Cn1ncc2c1NC(=O)CC2c1c(F)cccc1Cl` (stereo not drawn), the cytotoxicity at 10 µM is reported as 46.1%.
With `CC(=O)N1[C@H](Cn2cncn2)C[C@@H]2CN(S(C)(=O)=O)CC[C@@H]21` the cytotoxicity at 10 µM was -10.9%.
For `COCCNS(=O)(=O)c1cccc(CSC)c1`, the cytotoxicity at 10 µM was 11.9%.
Compound `CCCn1ccc(C(=O)N2CCC(C)CC2)n1` has a cytotoxicity at 10 µM of -7.01%.
In the case of `Cc1ncc2c(n1)CCCC2NC(=O)c1ccncc1` (stereo not drawn), the cytotoxicity at 10 µM is reported as -19.4%.
For `CC(=O)N[C@H]1CCO[C@@H](c2cccc(NC(=O)C(C)(C)C)c2)C1`, the cytotoxicity at 10 µM was 6.17%.
Compound `Cn1ccc2cc(CC3COCCN(C(=O)c4ccccn4)C3)ccc21` (stereo not drawn) has a cytotoxicity at 10 µM of 4.57%.
Work on `Cc1cc(C(F)(F)F)nc(C2CCCN2S(C)(=O)=O)n1` (stereo not drawn) yielded a cytotoxicity at 10 µM of 2.68%.
Work on `CC(=O)N1CCCCC[C@@H]2[C@@H]1[C@H](c1cccc(F)c1)CN2C(C)=O` yielded a cytotoxicity at 10 µM of 5.21%.
`CC(C)(C)OC(=O)N1CCN(c2cccnc2)CC1C(=O)O` (stereo not drawn) gave a cytotoxicity at 10 µM of -13.7%.
Compound `Cc1cc(CN(C)Cc2ccccc2N2CCCCC2)n[nH]1` has a cytotoxicity at 10 µM of -2.98%.
`CCc1ocnc1C(=O)N1CCN(c2nncc3ccccc23)CC1` showed a cytotoxicity at 10 µM of 6.61%.
With `Cc1nonc1NC(=O)CCn1cc(Br)ccc1=O` the cytotoxicity at 10 µM was 0.297%.
Work on `CS(=O)(=O)CCNC(=O)NCCc1cc2ccccc2o1` yielded a cytotoxicity at 10 µM of 2.8%.
Work on `CCc1ccc(C(=O)NC2CCCN(c3ccn(C)n3)C2=O)o1` (stereo not drawn) yielded a cytotoxicity at 10 µM of -2.43%.
`CCN(CC)CCN(CC(C)C)c1cc(C(F)(F)F)nc2ncnn12` showed a cytotoxicity at 10 µM of -5.39%.
With `COc1cccc(NC(=O)CN(C(C)C)C2CC2)c1` the cytotoxicity at 10 µM was -2.83%.
In the case of `COc1ccc(C(C)NS(=O)(=O)c2ccc3c(c2)CCC(=O)N3)cc1F` (stereo not drawn), the cytotoxicity at 10 µM is reported as -49.7%.
`CC1CCN(C(=O)c2sccc2-n2cnnn2)CC1` gave a cytotoxicity at 10 µM of 9.33%.
`Cc1csc(C2(NC(=O)CCc3ccncc3)CCCC2)n1` gave a cytotoxicity at 10 µM of -12.1%.
For `O=C(NC1CCCN(c2ccc(OC(F)F)cc2)C1)c1cc[nH]n1` (stereo not drawn), the cytotoxicity at 10 µM was 3.65%.
With `CCc1nsc(N2CCCN(C(=O)c3ccsc3)CC2)n1` the cytotoxicity at 10 µM was 5.73%.
For `CN1CCN(C(=O)c2cc[nH]c(=O)c2)Cc2ccccc21`, the cytotoxicity at 10 µM was -18.1%.
For `O=C(c1cccn1-c1ccc2c(c1)OCCO2)N1CCCC1`, the cytotoxicity at 10 µM was -9.42%.
Work on `CC(CNC(=O)c1cn(-c2ccccc2)nn1)Cn1cccn1` (stereo not drawn) yielded a cytotoxicity at 10 µM of -41.6%.
In the case of `CC1CN(Cc2nnsc2Cl)CCN1c1nccs1` (stereo not drawn), the cytotoxicity at 10 µM is reported as -39.3%.
With `Cc1ccc2nc(CN3CCCCC3C(=O)N3CCOCC3)cn2c1` (stereo not drawn) the cytotoxicity at 10 µM was 3.13%.
`Cc1ccc(S(=O)(=O)NC(=O)c2cc(S(C)(=O)=O)ccc2C)s1` gave a cytotoxicity at 10 µM of 14.1%.
With `CN(C)c1nccc(N(C)C2CCN(CC3CCOC3)CC2)n1` (stereo not drawn) the cytotoxicity at 10 µM was -18.9%.
Work on `Cc1nc(-c2ccccc2)sc1CSCCS(C)(=O)=O` yielded a cytotoxicity at 10 µM of 3.85%.
Compound `CN1CCOC(C(=O)N2CCC3(CCCCC3)C2)C1` (stereo not drawn) has a cytotoxicity at 10 µM of 5.41%.
In the case of `O=C(C1SCCc2sccc21)N1CCC(O)CC1` (stereo not drawn), the cytotoxicity at 10 µM is reported as -7.38%.
For `COCCCN1CCC(NC(=O)C(C)C)CC1`, the cytotoxicity at 10 µM was -11.9%.
For `CCOc1ncccc1NC(=O)c1cc2c(s1)CCC2`, the cytotoxicity at 10 µM was -15%.
`CN(Cc1cccc(CCN)c1)Cc1cccc2ncccc12` showed a cytotoxicity at 10 µM of 7.82%.
`c1cnc2c(-c3nccn3C[C@@H]3CCCN4CCCC[C@H]34)cccc2c1` gave a cytotoxicity at 10 µM of 1.83%.
Work on `Nc1nc(CCCNC(=O)c2ccccc2C2CCNC2)cs1` (stereo not drawn) yielded a cytotoxicity at 10 µM of -3.06%.
`CC(C)Cn1cncc1Cn1cccc(C(F)(F)F)c1=O` showed a cytotoxicity at 10 µM of -10.2%.
Compound `Cc1cc(-c2ccccc2Cl)nc(N)n1` has a cytotoxicity at 10 µM of -0.268%.
`CN(Cc1csc(-c2cccs2)n1)C(=O)CCn1ccc(=O)[nH]c1=O` showed a cytotoxicity at 10 µM of 4.71%.
Work on `Cc1ccccc1C1CCCN(C(=O)c2c[nH]c(=O)c(Cl)c2)C1` (stereo not drawn) yielded a cytotoxicity at 10 µM of -59.8%.
With `CC(C)Oc1ccc(CN2CCCC(N3CCCC3)C2)cc1CO` (stereo not drawn) the cytotoxicity at 10 µM was 0.271%.
For `CN(Cc1noc2c1CCCC2)C(=O)Cn1cnc2ccccc2c1=O`, the cytotoxicity at 10 µM was -52.4%.
For `CCC(=O)Nc1cccc(OCC(=O)N(C)Cc2ccon2)c1`, the cytotoxicity at 10 µM was 5.37%.
For `COCC1(CNC(=O)[C@@]23CNC[C@@H]2CN(C2CCCC2)C3)CC1`, the cytotoxicity at 10 µM was -11.9%.
For `Cc1cc(C)n(CC(=O)N2CCCCC2CCN(C)C)c(=O)n1` (stereo not drawn), the cytotoxicity at 10 µM was -14.7%.
In the case of `Cc1nn(-c2ccccc2)c(C)c1-c1ccnc(N2CCC(O)CC2)n1`, the cytotoxicity at 10 µM is reported as -1.74%.
Compound `CN(CCc1ccccc1)C1CCCN(Cc2nccn2C)C1` (stereo not drawn) has a cytotoxicity at 10 µM of -18.5%.
Compound `CCC(C(=O)NCc1ccncc1)N(c1ccc(OC)cc1)S(C)(=O)=O` (stereo not drawn) has a cytotoxicity at 10 µM of -10.2%.
In the case of `Cn1cc(C(=O)N2CCCC(Cc3nccs3)C2)cn1` (stereo not drawn), the cytotoxicity at 10 µM is reported as 3.83%.
`CNc1nc(CNC(=O)Nc2cccc(-c3ncc(C)o3)c2)cs1` gave a cytotoxicity at 10 µM of -7.57%.
In the case of `Cc1c(F)cc(C(=O)O)cc1S(=O)(=O)Nc1ccccc1`, the cytotoxicity at 10 µM is reported as -4.54%.
`CC(O)CN1CCN(C(=O)Cc2ccccc2Cl)CC1` (stereo not drawn) gave a cytotoxicity at 10 µM of -9.6%.
`CCc1noc(C)c1C(=O)N1CCCC1Cn1nc(C)cc1C` (stereo not drawn) gave a cytotoxicity at 10 µM of -5.48%.
`CCc1nnc2n1CCN(C(=O)CN(C)Cc1ccccc1)C2` gave a cytotoxicity at 10 µM of -6.22%.
In the case of `CC(=O)N1CCN(C(=O)NCc2csc(Br)c2)CC1`, the cytotoxicity at 10 µM is reported as -6.31%.
Compound `Cc1nnc2n1CCN(C(=O)c1cc(Cl)c(Cl)n1C)C2` has a cytotoxicity at 10 µM of -4.05%.
Work on `NC(=O)c1cnn2c1NCC(CNCCCOc1ccccc1F)C2` (stereo not drawn) yielded a cytotoxicity at 10 µM of -5.56%.
In the case of `COCCN1CCN(Cc2noc(C3CC3)n2)CC1C` (stereo not drawn), the cytotoxicity at 10 µM is reported as 1.43%.
Compound `Cc1ccc(NC(=O)NCCCc2n[nH]c(N)c2C#N)cc1` has a cytotoxicity at 10 µM of -4.71%.
Work on `COCCOc1ccc(NC(=O)C2CCC2)cn1` yielded a cytotoxicity at 10 µM of -9.65%.
`O=C(Cc1ccc2c(c1)OCCO2)NC1CCN(CC(F)F)CC1` showed a cytotoxicity at 10 µM of -9.86%.
`CC(Cn1cccn1)NC(=O)NCc1ccccn1` (stereo not drawn) gave a cytotoxicity at 10 µM of 6.79%.
Work on `CCNC(=O)C1CCN(Cc2csc(-c3ccc(C)o3)n2)CC1` yielded a cytotoxicity at 10 µM of 6.26%.
In the case of `CCN1CCN(CC(O)c2ccc(F)cc2)CC1` (stereo not drawn), the cytotoxicity at 10 µM is reported as -9.41%.
`CN(C)c1cc(C(=O)N2CCCN(Cc3cscn3)CC2)ccn1` gave a cytotoxicity at 10 µM of -15%.
In the case of `CCc1nc(C2CCCN2Cc2nc3ccccc3o2)no1` (stereo not drawn), the cytotoxicity at 10 µM is reported as 3.06%.
Compound `COc1cc2c(cc1CNC(Cc1cccs1)c1nccs1)OCO2` (stereo not drawn) has a cytotoxicity at 10 µM of -1.88%.
Compound `Cn1nc(CN2CCCC2)c2c1CN(C(=O)Nc1cccc(F)c1)CC2` has a cytotoxicity at 10 µM of 5.98%.
`c1coc(CN2CCc3onc(Cn4cccc4)c3C2)c1` showed a cytotoxicity at 10 µM of 8.43%.
With `CC(C)CN1CCS(=O)(=O)[C@@H]2CCN(S(=O)(=O)N(C)C)CC[C@@H]21` the cytotoxicity at 10 µM was 7.25%.
Work on `COCCN1CCOCC2(CCCN(Cc3ccc(C)o3)C2)C1` (stereo not drawn) yielded a cytotoxicity at 10 µM of -5.58%.
For `COc1ccccc1CN1C[C@@H]2CN(Cc3cccnc3)CCO[C@@H]2C1`, the cytotoxicity at 10 µM was 12.3%.
For `CN1[C@H](Cn2cncn2)C[C@@H]2CN(Cc3cccc(C#N)c3)CC[C@@H]21`, the cytotoxicity at 10 µM was -9.78%.
In the case of `O=C(NCC1CC1)[C@H]1C[C@H]2CN(C(=O)NCC3CCCCC3)C[C@@H]1O2`, the cytotoxicity at 10 µM is reported as 3.79%.
